Source: ChEMBL document CHEMBL1156902, “Evaluation of 3,4-dihydroquinazoline-2(1H)-thiones as inhibitors of alpha-MSH-induced melanin production in melanoma B16 cells” (Bioorg Med Chem, 2010)
Activity calls are given as the source filed them. The rule behind the calls is not given here.

Assays:
B16 [1] = assay: Cytotoxicity against mouse B16 cells assessed as viability at 1 to 30 uM after 72 hrs by MTT assay in presence of alphaMSH; type: cell-based; conditions: b16, 72 h
Method in brief: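 B16 cells were exposed to test compound for 72 h with α-MSH (10 nM). They were then given MTT for 2 h, and the formazan was dissolved in 100% DMSO. Viability was read as optical density at 590 nm.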

B16 [2] = assay: Inhibition of alpha-MSH-induced melanin production in mouse B16 cells after 72 hrs; type: functional, cell-based; conditions: B16, 72 h
Method in brief: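 B16 cells were seeded at 2.5 × 10³ per well and held 24 h at 37 °C in 5% CO₂. They were then stimulated with α-MSH for 72 h plus sample (10 nM in methods; 100 nM in results text). Cells were lysed in 1 N NaOH–10% DMSO at 80 °C. Melanin was read at A405 against a synthetic melanin standard, as the mean of 3–5 independent experiments.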

[3] = biological target: T1, Tyrosinase (Mus musculus) (UniProt P11344); assay: Inhibition of mouse tyrosinase in 48 hrs alpha-MSH-induced mouse B16 cells at 0.3 to 10 uM; type: cell-based
T1 sequence (whole entry): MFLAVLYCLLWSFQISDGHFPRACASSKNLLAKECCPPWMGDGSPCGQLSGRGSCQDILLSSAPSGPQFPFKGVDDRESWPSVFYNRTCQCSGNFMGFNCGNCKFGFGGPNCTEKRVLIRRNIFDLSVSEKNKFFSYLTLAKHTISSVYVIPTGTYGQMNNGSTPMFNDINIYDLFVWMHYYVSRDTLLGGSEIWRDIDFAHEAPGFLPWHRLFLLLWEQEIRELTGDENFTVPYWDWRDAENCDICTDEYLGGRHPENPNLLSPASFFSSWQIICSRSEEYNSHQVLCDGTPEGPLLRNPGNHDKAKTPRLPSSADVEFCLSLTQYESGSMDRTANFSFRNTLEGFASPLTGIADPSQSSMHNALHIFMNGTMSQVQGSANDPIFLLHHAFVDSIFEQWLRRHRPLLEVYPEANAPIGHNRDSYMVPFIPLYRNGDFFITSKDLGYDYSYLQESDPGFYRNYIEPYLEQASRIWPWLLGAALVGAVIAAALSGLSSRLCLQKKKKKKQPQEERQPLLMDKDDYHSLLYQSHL

B16 [4] = assay: Inhibition of alpha-MSH-induced melanin production in mouse B16 cells at 10 uM after 72 hrs; type: functional; conditions: B16, 72 h
[5] = biological target: T1, Tyrosinase (Mus musculus); assay: Inhibition of mouse tyrosinase in 48 hrs alpha-MSH-induced mouse B16 cells by Western blot analysis; type: cell-based
Method in brief: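 B16 cells were stimulated with α-MSH for 48 h plus compound, then lysed in Tris/NaCl/SDS/NP-40 buffer with protease inhibitors at pH 7.4. Equal protein was run on SDS-PAGE, blotted to PVDF and blocked with milk or BSA. Anti-tyrosinase (1:1000) was applied overnight at 4 °C, with GAPDH (1:5000) as internal control. Detection used an HRP secondary and ECL.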

B16 [6] = assay: Inhibition of alpha-MSH-induced melanin production in mouse B16 cells at 100 uM after 72 hrs; type: functional; conditions: B16, 72 h

| Structure (SMILES) | IC50 (B16 [2]) | inhibition at 10 µM (B16 [4]) | other results |
| --- | --- | --- | --- |
| Cc1ccc2c(c1)CN(CCc1ccc(Cl)cc1)C(=S)N2 | 4.3 µM | > 100% |  |
| Cc1ccc2c(c1)CN(CCc1ccc(C(C)C)cc1)C(=S)N2 | 0.5 µM | > 100% |  |
| OC[C@H]1O[C@@H](Oc2ccc(O)cc2)[C@H](O)[C@@H](O)[C@@H]1O [ARBUTIN] | 180 µM |  |  |
| Cc1ccc2c(c1)NC(=S)N(CCc1ccccc1)C2 | 0.8 µM | > 100% |  |
| Cc1ccc2c(c1)CN(CCc1ccccc1)C(=S)N2 | 0.8 µM | > 100% |  |
| S=C1Nc2ccc(Cl)cc2CN1CCc1ccc(Cl)cc1 | 1.6 µM | > 100% |  |
| Cc1ccc2c(c1)CN(CCc1cccc3ccccc13)C(=O)N2 | > 10 µM | 5% |  |
| Cc1ccc(CCN2Cc3cc(C)ccc3NC2=S)cc1 | 2.7 µM | > 100% |  |
| Cc1ccc2c(c1)NC(=O)N(CCc1ccccc1)C2 | > 10 µM | 24% |  |
| NC(=O)Nc1ccccc1 |  |  | inhibition at 100 µM (B16 [6]): 0% |
| O=c1cc(CO)occ1O [KOJIC ACID] | 70 µM |  |  |
| Cc1ccc(CCN2Cc3cc(Cl)ccc3NC2=O)cc1 | > 10 µM | 6% |  |
| Cc1ccc(CCN2Cc3cc(Cl)ccc3NC2=S)cc1 | 5.5 µM | > 100% |  |
| Cc1ccc2c(c1)CN(CCc1ccc(Cl)cc1)C(=O)N2 | > 10 µM | 15% |  |
| Cc1cccc2c1CN(CCc1ccccc1)C(=O)N2 | 9.8 µM | 18% |  |

Second part, led by results:

| IC50 (B16 [2]) | Structure (SMILES) | inhibition at 10 µM (B16 [4]) | other results |
| --- | --- | --- | --- |
| 0.5 µM | Cc1ccc2c(c1)CN(CCc1ccc(Cl)cc1Cl)C(=S)N2 | > 100% | Activity (B16 [1]): Non-toxic; inhibition [3]: inactive; inhibition [5]: Dose-dependent effect |
| > 10 µM | Cc1ccc2c(c1)CN(CCc1ccc(C(C)C)cc1)C(=O)N2 | 6% |  |
| > 10 µM | Cc1ccc(CCN2Cc3cc(C)ccc3NC2=O)cc1 | 10% |  |
| 2.4 µM | Cc1ccc2c(c1)CN(CCc1cccc3ccccc13)C(=S)N2 | > 100% |  |
| > 10 µM | O=C1Nc2ccc(Cl)cc2CN1CCc1ccccc1 | 18% |  |
| 1.1 µM | Cc1cccc2c1CN(CCc1ccccc1)C(=S)N2 | > 100% |  |
| 2.8 µM | S=C1Nc2ccc(Cl)cc2CN1CCc1ccccc1 | > 100% |  |
| > 10 µM | O=C1Nc2ccc(Cl)cc2CN1CCc1ccc(Cl)cc1 | 7% |  |
| > 10 µM | Cc1ccc2c(c1)CN(CCc1ccc(Cl)cc1Cl)C(=O)N2 | 11% |  |
| > 10 µM | Cc1ccc2c(c1)CN(CCc1ccccc1)C(=O)N2 | 16% |  |
